Screens (PubChem BioAssay)
TRPC6 inh: mouse TRPC6 channel inhibitors, primary screen, cell-based, HEK293, membrane potential dye | ACh-evoked depolarization; hits give low values | actives 1.1% (n = 310,000) | B-score at 10 µM;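 active means B-score under library mean minus 3 SD, initial fluorescence not abnormally high, positive integrated signal ratio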;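 further: B-score derived from integrated fluorescence ratio over the kinetic read; more negative B-score means stronger inhibition of depolarization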
TRPC4 PAM: positive allosteric modulators of TRPC4, primary screen, cell-based, mouse TRPC4beta, HEK293 mu-opioid, Fluo-4 calcium; Short transient receptor potential channel 4 (Mus musculus), Q9QUQ5; DAMGO EC20, Fluo-4 Ca2+ flux; hits give high values; B-score at 10 µM; actives 0.42% (n = 310,000); AID 2227, 2009;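 active means B-score of calcium response area above 5 SD of library B-scores, with initial fluorescence ratio within 5 SD of library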;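 further: B-score of integrated fluorescence ratio over time as area under calcium response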
TRPC6 act: mouse TRPC6 channel activators, primary screen, cell-based, HEK293, membrane potential dye; HEK293-TRPC6 membrane potential dye fluorescence; hits give high values; B-score at 10 µM; actives 0.13% (n = 310,000); AID 2550, 2010;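 active means B-score of the integrated fluorescence ratio above library mean plus 3 SD, and starting fluorescence ratio within library mean plus 5 SD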;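 further: higher score means more depolarization so channel activation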
TRPC4 agonist: activators of mouse TRPC4 channel, primary screen, Fluo4 calcium, HEK293 TRPC4beta/mu-opioid cells; Short transient receptor potential channel 4 (Mus musculus), Q9QUQ5; Fluo4 calcium fluorescence; hits give high values; B-score at 10 µM; actives 0.49% (n = 310,000);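 active means B-score above 5 SD of library B-scores, and initial fluorescence ratio not above library mean plus 5 SD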;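 further: positive B-score marks a calcium rise read as TRPC4 activation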
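Material: HEK293 stable line with TRPC4beta plus mu-opioid receptor; technique: Fluo4 calcium-sensitive dye fluorescence, kinetic, 1 Hz baseline; timing: Fluo4 dye loading 45 min at room temperature, 110 s recording; controls: assay buffer as low control, maximal DAMGO as high control; read-out: integrated baseline-normalised fluorescence ratio, converted to per-well B score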
TRPC4 inh: inhibitors of mouse TRPC4 channel, primary screen, Fluo4 calcium, HEK293 TRPC4beta/mu-opioid cells; AID 2247, 2010; DAMGO-evoked Fluo4 calcium flux; hits give low values; Short transient receptor potential channel 4 (Mus musculus), Q9QUQ5; B-score at 10 µM; actives 0.39% (n = 300,000);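 active means B-score over 3 SD under the library average, no early fluorescence shift, positive overall ratio signal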
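Test system – stable TRPC4beta/mu-opioid receptor HEK293 cells · Probe or stimulus – DAMGO, a submaximal dose followed by a maximal one · Dosing – one concentration per compound · Signal – Fluo4 calcium fluorescence by kinetic imaging, 5 s 1 Hz baseline · Evaluation – per-well B score of integrated baseline-normalized Fluo4 ratio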
Active calls of the source: *; i = inactive; x = no result shown. In the library only some 2.3% were active in any assay of this set; here they are far more common.

SMILES	TRPC6 inh	TRPC4 PAM	TRPC6 act	TRPC4 agonist	TRPC4 inh
C=CCOc1ccccc1CN1CCCCCC1	i	i	i	i	i
Cc1nc(NC(=O)c2ccc(Cl)cc2)nc2cc3c(cc12)OCO3	i	i	i	i	i
CN1CCc2c1nc1ccccc1c2N (tested in a mixture with another compound)	i	i	i	i	i
O=Cc1c(NCc2ccccc2Cl)c2ccccc2[nH]c1=O	i	i	i	i	i
O=C(NCCc1cccc(Cl)c1)c1ccc(OC2CCN(Cc3ccccn3)CC2)cc1	i	i	i	150*	i
COc1ccc(/C=C(\C#N)C(=O)OCC(=O)NCc2ccc(Cl)cc2)cc1	i	i	i	i	i
O=C(Nc1ccc(F)cc1)C(NC1CCCCC1)c1ccccc1 (stereo not given)	i	i	i	i	i
CCCN(CCC)CCCNC(=S)Nc1ccc2nc3n(c(=O)c2c1)CCCCC3	i	14*	i	i	i
Cc1ccc(/C=c2/sc3n(c2=O)CCCN=3)o1	i	i	i	i	i
CCOC(=O)c1cnc2c(Cl)cc(Cl)cc2c1NCCOCCO	i	i	i	i	i
COc1ccc(CNCCc2ccc(Cl)cc2)cc1OCc1ccccc1	i	i	i	47*	i
CC(C)N(C(=O)CSc1nnc(-c2cc3ccccc3cc2O)n1Cc1ccco1)C(C)C	i	i	i	i	i
CCCSc1nnc2n(-c3ccccc3OC)c(=O)c3c4c(sc3n12)CCC4	i	i	i	i	i
CCOC(=O)CN1C(=O)C(=O)N(Cc2cccc(C)c2)C1=O	i	i	i	i	i
CC1(C)CC(=O)C(C(C2=C(O)CC(C)(C)CC2=O)c2ccc(Br)s2)C(=O)C1 (stereo not given)	i	10*	i	i	i
CC(=O)Nc1ccc(S(=O)(=O)NCCC(=O)Nc2cccc(Cl)c2)cc1	i	i	i	i	i
CCNS(=O)(=O)c1ccc(CCC(=O)Nc2ccc3c(c2)OCCO3)cc1	i	i	i	i	i
Cc1cc(Br)ccc1OCCCCNCCO	i	10*	i	i	i
O=C(NC1CCCCC1)N1CCN(C(c2ccccc2)c2ccccc2)CC1	i	i	i	i	-6*
COc1ccc(N2CC(C(=O)NCc3ccco3)CC2=O)cc1 (stereo not given)	i	i	i	i	i
Cc1ccc(S(=O)(=O)CCC(=O)NCCC2=CCCCC2)cc1	i	i	i	i	i
CC(C)Cn1cnc2c(c(-c3ccccc3)c(-c3ccccc3)n2Cc2ccco2)c1=N	-4.99*	i	i	i	i
Cc1cc(C)c2nc(Cl)c(C3NC(=O)c4ccccc4N3)cc2c1 (stereo not given)	i	i	i	i	i
CCOC(=O)C1(Cc2cccc(OC)c2)CCCN(C(=O)CCc2cccnc2)C1 (stereo not given)	i	i	i	i	i
O=C(NCCN1CCOCC1)c1ccc2c(c1)N(Cc1ccc(F)cc1)C(=O)CS2	i	i	i	i	-7*
SMILES	TRPC6 inh	TRPC4 PAM	TRPC6 act	TRPC4 agonist	TRPC4 inh
CCOC(=O)C1CCN(S(=O)(=O)c2ccc3c(c2)CC(=O)N3C)CC1	i	i	i	i	i
Cc1ccc(-c2nc(SC(C)C(=O)c3c(N)n(C)c(=O)n(C)c3=O)n[nH]2)cc1 (stereo not given)	i	i	i	i	i
Cc1sc(NC(=O)C2CCCCC2C(=O)O)c(C(N)=O)c1-c1ccc(C(C)(C)C)cc1 (stereo not given)	i	i	i	i	-5*
CCN(CC(=O)Nc1ccccc1C(F)(F)F)C(=O)/C=C/c1ccc(Cl)c([N+](=O)[O-])c1	i	i	i	i	i
NC(=O)c1nsc(C(=O)N(Cc2ccco2)C(C(=O)NCC2CCCO2)c2ccc(O)cc2)c1N (stereo not given)	i	i	i	i	i
O=C(N/N=C/c1cccnc1)c1ccccc1OCc1ccc(Cl)cc1	i	i	i	100*	-6*
Cc1ccccc1C(=O)NC1CC2CCC(C1)N2Cc1ccccc1 (stereo not given)	i	i	i	i	-5*
O=C(Nc1cccc(Cl)c1)N1CCN(C/C=C/c2ccccc2)CC1	i	26*	i	i	i
Nc1sc(-c2ccccc2)n[n+]1Cc1cccc2cccnc12	i	i	i	58*	i
N=c1c2c(n(Cc3ccc(Cl)cc3)c3c1CCC3)CCC2	i	i	i	i	-7*
C=CCNC(=O)/C(C#N)=C/c1ccc(SC)cc1	i	10*	i	i	i
Cn1nc(-c2ccc(NCCO)c([N+](=O)[O-])c2)c2ccccc2c1=O	i	i	i	i	i
COC(=O)CSc1nnc2n(-c3ccc(OC)cc3)c(=O)c3c4c(sc3n12)CCCCC4	i	i	i	i	-7*
O=C(O)/C=C\C(=O)Nc1ccc(N2CCN(c3ccc(Cl)c(Cl)c3)CC2)cc1	i	i	i	i	-6*
CCN(c1ccccc1)S(=O)(=O)c1ccc(Cl)c(NC(=O)CN2CCCCCC2)c1	i	i	18.5*	i	i
COc1ccc(Cn2c(=O)c3c(nc(NCCO)n3C)n(C)c2=O)cc1	i	12*	i	i	i
CCC(=O)c1ccccc1OCCCN1CCC(Cc2ccccc2)CC1	-6.47*	i	i	i	i
CC(=O)Nc1ccc(Nc2ccc3c4c(cc(=O)n3C)-c3ccccc3C(=O)c24)cc1	i	i	i	i	i
COCCSc1ccccc1C(=O)N1CCC(Cc2ccccc2)CC1	i	i	i	44*	-7*
